What was measured:
[1] = target: T1, Polyunsaturated fatty acid 5-lipoxygenase (Rattus norvegicus, UniProt P12527); assay: In vitro inhibition of rat 5-Lipoxygenase
T1 sequence (P12527 whole entry): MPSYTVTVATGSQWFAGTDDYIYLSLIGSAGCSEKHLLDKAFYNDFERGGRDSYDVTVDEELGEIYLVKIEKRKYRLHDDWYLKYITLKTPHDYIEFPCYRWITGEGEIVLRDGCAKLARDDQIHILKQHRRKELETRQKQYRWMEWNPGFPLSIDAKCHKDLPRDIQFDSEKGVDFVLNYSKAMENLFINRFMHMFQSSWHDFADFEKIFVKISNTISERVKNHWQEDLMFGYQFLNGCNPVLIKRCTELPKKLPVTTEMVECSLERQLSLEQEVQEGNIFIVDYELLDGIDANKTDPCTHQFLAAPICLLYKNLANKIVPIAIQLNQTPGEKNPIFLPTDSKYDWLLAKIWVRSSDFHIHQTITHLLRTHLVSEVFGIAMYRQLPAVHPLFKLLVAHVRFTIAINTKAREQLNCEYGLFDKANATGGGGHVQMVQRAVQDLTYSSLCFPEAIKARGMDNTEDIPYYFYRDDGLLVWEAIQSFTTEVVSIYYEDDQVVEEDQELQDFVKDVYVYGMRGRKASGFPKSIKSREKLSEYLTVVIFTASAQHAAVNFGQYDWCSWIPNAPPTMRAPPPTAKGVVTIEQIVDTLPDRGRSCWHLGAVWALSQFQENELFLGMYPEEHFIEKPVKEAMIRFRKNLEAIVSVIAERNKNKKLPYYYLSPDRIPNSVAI
Outline: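 Broken-cell assay: homogenized rat basophilic RBL-1 cells preincubated 5 min at 37 °C with compound or vehicle, then given [14C]arachidonic acid. A chloroform extract was run on TLC, and LTB4 and 5-HETE were quantified by radiochromatographic scanning.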

[2] = Partition coefficient (logP); assay type: physicochemical; details: octanol/water
[3] = target: T2, Polyunsaturated fatty acid 5-lipoxygenase (Rattus norvegicus) (UniProt P12527); details: at 1 µM
T2 sequence (whole entry): T1 sequence (P12527 whole entry)

Cavia porcellus = assay: Compound was evaluated for the inhibition of leukotriene-mediated bronchoconstriction in guinea pig (in vivo); assay type: functional; details: Lung
Outline: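 Guinea pigs were immunized with ovalbumin 1 mg plus alum 3 mg and used two weeks later, anesthetized and mechanically ventilated with tracheal pressure monitored. Pretreatment iv: naproxen 10 mg/kg, pyrilamine 3 mg/kg, propranolol 0.1 mg/kg. Compound or vehicle was given orally 1 h before iv ovalbumin challenge (0.3 mg/kg). Percent inhibition was taken from the maximum tracheal pressure rise within 20 min. ED50 with 95% confidence limits came from linear dose-response portions, n≥8 per dose.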

[4] = target: T2, Polyunsaturated fatty acid 5-lipoxygenase (Rattus norvegicus); assay: Compound was evaluated for the inhibition of 5-Lipoxygenase (5-LO) ex vivo; assay type: functional
Outline: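 Rats received 0.25% (w/v) carrageenan to induce pleural inflammation. After 3 h, compound or vehicle was given orally, and rats were killed 1 h later. Pleural exudate cells (>95% neutrophils) were stimulated with A23187 for 15 min and stopped with acetonitrile/methanol. After 30 min extraction at room temperature, samples were centrifuged and LTB₄ measured by reverse-phase HPLC. ED₅₀ with 95% confidence limits came from linear dose-response portions, ≥5 animals per dose.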

[5] = target: T2, Polyunsaturated fatty acid 5-lipoxygenase (Rattus norvegicus); assay: Compound was evaluated for the inhibition of 5-Lipoxygenase (5-LO) in vitro at 1 uM

Work on `COCCC1C(=O)NN(c2ccccc2)C1C` (stereo unspecified) yielded an IC50 [1] of 500 nM and a logP [2] of 1.05.

For `COCCc1cn(-c2ccccc2)[nH]c1=O`, the IC50 [1] was > 1000 nM and the inhibition [3] was 35%.

Work on `CSC1CN(c2ccccc2)NC1=O` (stereo unspecified) yielded an IC50 [1] of 320 nM and a logP [2] of 1.97.

With `O=C1NN(c2ccccc2)CC1C(O)(c1ccccc1)c1ccccc1` (stereo unspecified) the IC50 [1] was < 1000 nM.

`CCCOCC1CN(c2ccccc2)NC1=O` (stereo unspecified) showed an IC50 [1] of 260 nM and a logP [2] of 1.95.

With `COCCC1C(=O)NN(c2ccccc2)C1(C)C` (stereo unspecified) the IC50 [1] was > 1000 nM and the inhibition [3] was < 20%.

With `COCC1(C)CN(c2ccccc2)NC1=O` (stereo unspecified) the IC50 [1] was 670 nM and the logP [2] was 1.41.

Compound `CCOCCC1CN(c2ccccc2)NC1=O` (stereo unspecified) has an IC50 [1] of 150 nM and a logP [2] of 1.06.

Work on `COCCC1CN(c2cccc(C(F)(F)F)c2)NC1=O` (stereo unspecified) yielded an IC50 [1] of 220 nM and a logP [2] of 1.41.

With `CC(C)(O)C1CN(c2ccccc2)NC1=O` (stereo unspecified) the IC50 [1] was > 1000 nM and the inhibition [3] was 35%.

In the case of `COCCC1CN(c2ccc(Cl)cc2)NC1=O` (stereo unspecified), the IC50 [1] is reported as 250 nM and the logP [2] is reported as 1.24.

For `COCc1cn(-c2ccccc2)[nH]c1=O`, the IC50 [1] was > 1000 nM.

Work on `COCCC1CN(c2ccc(Cl)c(Cl)c2)NC1=O` (stereo unspecified) yielded an IC50 [1] of 190 nM and a logP [2] of 1.96.

`COCCC1CN(c2ccccc2)NC1=O` (single isomer, unassigned; (+)) showed an IC50 [1] of 350 nM.

`COCCC1CN(c2ccc(OC)cc2)NC1=O` (stereo unspecified) gave an IC50 [1] of 1460 nM and a logP [2] of 0.45.

`COCCC1CN(c2ccccc2)NC1=O` (stereo in doubt; 1f) [listing 1 of 2 here] gave an ED50 (Cavia porcellus) of 62 mg/kg, an IC50 [1] of 480 nM and a logP [2] of 0.53.

`COCCC1CCN(c2ccccc2)NC1=O` (stereo unspecified) showed an IC50 [1] of 440 nM and a logP [2] of 1.09.

`O=C1NN(c2ccccc2)CC1SCc1ccccc1` (stereo unspecified) gave an IC50 [1] of 180 nM and a logP [2] of 3.63.

For `O=C1CCN(c2ccccc2)N1` [PHENIDONE], the ED50 (Cavia porcellus) was 69 mg/kg, the ED50 [4] was 16 mg/kg and the logP [2] was 0.893.

Compound `COCCC1CN(c2ccccc2)NC1=O` (stereo in doubt; 1f (-)) has an IC50 [1] of 10300 nM.

In the case of `NC1=NN(c2cccc(C(F)(F)F)c2)CC1` [BW-755C], the ED50 (Cavia porcellus) is reported as 300 mg/kg and the ED50 [4] is reported as > 300 mg/kg.

`O=C1CCCN(c2ccccc2)N1` showed an IC50 [1] of 530 nM and a logP [2] of 1.45.

In the case of `O=C1NN(c2ccccc2)CC1Cc1cccs1` (stereo unspecified), the IC50 [1] is reported as 140 nM and the logP [2] is reported as 2.48.

For `CCSC1CN(c2ccccc2)NC1=O` (stereo unspecified), the ED50 (Cavia porcellus) was 92 mg/kg, the ED50 [4] was 95 mg/kg and the IC50 [1] was 60 nM. It also gave a logP [2] of 2.5.

For `CCOCC1CN(c2ccccc2)NC1=O` (stereo unspecified), the IC50 [1] was 280 nM and the logP [2] was 1.42.

With `COCCC1CN(c2ccccc2)NC1=O` (stereo in doubt; 1f) [listing 2 of 2 here] the ED50 [4] was 43 mg/kg.

In the case of `O=C1NN(c2ccccc2)CC1Sc1ccccn1` (stereo unspecified), the IC50 [1] is reported as 120 nM and the logP [2] is reported as 2.16.

Work on `COCCC1CN(c2ccc(OCc3ccccc3)cc2)NC1=O` (stereo unspecified) yielded an IC50 [1] of 500 nM and a logP [2] of 2.22.

In the case of `CC(=O)NN(C)c1ccccc1`, the inhibition [5] is reported as < 20%.

With `O=C1NN(c2ccccc2)CC1CCO` (stereo unspecified) the IC50 [1] was > 1000 nM and the inhibition [3] was 35%.

`COCCC1CN(c2ccc(O)cc2)NC1=O` (stereo unspecified) showed an IC50 [1] of 5130 nM and a logP [2] of -0.14.

For `COCC1CN(c2ccccc2)N(C)C1=O` (stereo unspecified), the IC50 [1] was > 1000 nM and the inhibition [3] was < 20%.

In the case of `CN(C)CCC1CN(c2ccccc2)NC1=O` (stereo unspecified), the inhibition [5] is reported as < 20% and the IC50 [1] is reported as > 1000 nM.

With `COCCOCC1CN(c2ccccc2)NC1=O` (stereo unspecified) the IC50 [1] was 520 nM and the logP [2] was 0.955.

`COCC1CN(c2ccccc2)NC1=O` (stereo unspecified) showed an ED50 (Cavia porcellus) of 25 mg/kg, an ED50 [4] of 29 mg/kg and an IC50 [1] of 590 nM. It also gave a logP [2] of 0.891.

`COCCC1CN(c2ccc(C)cc2)NC1=O` (stereo unspecified) gave a logP [2] of 1.03.

Source: ChEMBL document CHEMBL1125687, “5-Lipoxygenase inhibitors: the synthesis and structure-activity relationships of a series of 1-phenyl-3-pyrazolidinones” (J Med Chem, 1991)
